Experiment [1] concerns CCRF-CEM. As to the kind of experiment: Cytotoxicity against human CEM cells after 72 hrs by MTT assay. The class given is functional, cell-based. The method, boiled down:
(§1)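 Cells kept in RPMI-1640 with 10% heat-inactivated FCS plus penicillin/streptomycin at 37 °C, 5% CO2. Seeded at 1 × 10^5 cells per well and treated at 0.001–100 µM for 72 h at 37 °C. Viability read by MTT. IC50 was the concentration killing 50% relative to untreated controls, by non-linear regression. Duplicate wells, three independent experiments.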
A general note: Formazan colour is commonly taken as a measure of viable cells.

The subject of experiment [2] is CCRF-CEM. As to the kind of experiment: Cell cycle arrest in human CEM cells assessed as accumulation at G2/M phase at 6.4 uM after 18 hrs by flow cytometry. It counts as functional. Conditions: in the assay text read “10 uM” for “6.4 uM”. Put shortly:
(§2)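 CEM cells grown in RPMI-1640 with 10% heat-inactivated FCS at 37 °C, 5% CO2, exposed to compound for 18 h at 37 °C. Fixed in 70% ethanol 18 h at 4 °C, RNase A (50 µg/ml) 0.5 h at 37 °C, then propidium iodide (final 50 µg/ml) 0.5 h at 4 °C. Flow cytometry on 10^4 cells per sample gave phase distribution.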
On the technique in general: A flow cytometer gives signals particle by particle.

Experiment [3] deals with CCRF-CEM. Kind of experiment: Induction of apoptosis in human CEM cells at 6.4 uM after 18 hrs by flow cytometry. The class given is functional. The note with it: in the assay text read “10 uM” for “6.4 uM”. Put shortly: (§3)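 CEM cells exposed 18 h at 37 °C, then ethanol-fixed, RNase-treated and stained with propidium iodide (final 50 µg/ml). Flow cytometry on 10^4 cells per sample. Dead cells were scored as the population left of the G1/G0 peak, reflecting DNA degradation, and reported as percent.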

In experiment [4] the test system is CCRF-CEM. As to the kind of experiment: Cell cycle arrest in human CEM cells assessed as accumulation at G0/G1 phase at 6.4 uM after 18 hrs by flow cytometry. The note with it: in the assay text read “10 uM” for “6.4 uM”. It counts as functional. Put shortly: as §2
For experiment [5], the species on record is Bos taurus. Kind of experiment: Inhibition of calf brain beta-tubulin polymerization at 10 uM after 30 mins by spectrophotometry. Put shortly: (§4)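 Calf brain tubulin (100 µL at 1 mg/ml) was mixed with 400 µL buffer: 0.1 M MES, 1 mM EGTA, 0.5 mM MgCl2, 0.1 mM EDTA, 2.5 M glycerol. Compound or solvent control was added, then GTP to a final 1 mM. OD340 was read at 0 min (baseline) and at 30 min, with assembly at room temperature.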

The test system of experiment [6] is CCRF-CEM. Kind of experiment: Cell cycle arrest in human CEM cells assessed as accumulation at S phase at 6.4 uM after 18 hrs by flow cytometry. The class given is functional. The note with it: in the assay text read “10 uM” for “6.4 uM”. Put shortly:
as §2

For experiment [7], the system named is CCRF-CEM. Kind of experiment: Induction of apoptosis in human CEM cells at 3.2 uM after 18 hrs by flow cytometry. The class given is functional. The method, boiled down: as §3
For experiment [8], the system named is CCRF-CEM. As to the kind of experiment: Cell cycle arrest in human CEM cells assessed as accumulation at G2/M phase at 3.2 uM after 18 hrs by flow cytometry. It counts as functional. Put shortly: as §2
Experiment [9] has as its system CCRF-CEM. Kind of experiment: Cell cycle arrest in human CEM cells assessed as accumulation at S phase at 3.2 uM after 18 hrs by flow cytometry. The class given is functional. Put shortly:
as §2

The test system of experiment [10] is CCRF-CEM. Kind of experiment: Cell cycle arrest in human CEM cells assessed as accumulation at G0/G1 phase at 3.2 uM after 18 hrs by flow cytometry. The class given is functional. The method, boiled down:
as §2

The subject of experiment [11] is CCRF-CEM. Kind of experiment: Induction of apoptosis in human CEM cells at 3.3 uM after 18 hrs by flow cytometry. It counts as functional. Put shortly:
as §3

In experiment [12] the test system is CCRF-CEM. Kind of experiment: Cell cycle arrest in human CEM cells assessed as accumulation at G0/G1 phase at 3.3 uM after 18 hrs by flow cytometry. The class given is functional. Put shortly: as §2
For experiment [13], the system named is CCRF-CEM. As to the kind of experiment: Cell cycle arrest in human CEM cells assessed as accumulation at S phase at 3.3 uM after 18 hrs by flow cytometry. It counts as functional. Put shortly: as §2
Experiment [14] concerns CCRF-CEM. Kind of experiment: Cell cycle arrest in human CEM cells assessed as accumulation at G2/M phase at 3.3 uM after 18 hrs by flow cytometry. It counts as functional. Put shortly: as §2
The species named for experiment [15] is Bos taurus. Kind of experiment: Inhibition of calf brain beta-tubulin polymerization at 3.3 uM after 30 mins by spectrophotometry. The method, boiled down:
as §4

Experiment [16] has as its system CCRF-CEM. Kind of experiment: Cytotoxicity against human CEM cells after 24 hrs by MTT assay. It counts as functional, cell-based. Put shortly:
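CEM cells treated at a range of concentrations for 24 h. Cell death measured by MTT.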

The subject of experiment [17] is CCRF-CEM. As to the kind of experiment: Induction of apoptosis in human CEM cells at 10 uM after 18 hrs by flow cytometry. It counts as functional. Conditions: in the assay text read “6.4 uM” for “10 uM”. The method, boiled down: as §3
Experiment [18] deals with MIA PaCa-2. As to the kind of experiment: Cytotoxicity against human MIAPaCa2 cells after 72 hrs by MTT assay. It counts as functional, cell-based. Conditions: MIA PaCa-2, 72 h. The method, boiled down: as §1
The test system of experiment [19] is MCF7. Kind of experiment: Cytotoxicity against human MCF7 cells after 72 hrs by MTT assay. Conditions: MCF7, 72 h. The class given is functional, cell-based. Put shortly: as §1
Experiment [20] has as its system Bel-7402. Kind of experiment: Cytotoxicity against human Bel7402 cells after 72 hrs by MTT assay. The class given is functional, cell-based. Conditions: Bel-7402, 72 h. Put shortly: as §1
Experiment [21] relates to PC-3. Kind of experiment: Cytotoxicity against human PC3 cells after 72 hrs by MTT assay. The class given is functional, cell-based. The note with it: PC-3, 72 h. The method, boiled down: as §1
In experiment [22] the test system is Daudi. Kind of experiment: Cytotoxicity against human Daudi cells after 72 hrs by MTT assay. The class given is functional, cell-based. The method, boiled down:
as §1

The test system of experiment [23] is CCRF-CEM. As to the kind of experiment: Cell cycle arrest in human CEM cells assessed as accumulation at S phase at 10 uM after 18 hrs by flow cytometry. The class given is functional. Conditions: in the assay text read “6.4 uM” for “10 uM”. Put shortly:
as §2

Experiment [24] has as its system LoVo. Kind of experiment: Cytotoxicity against human LoVo cells after 72 hrs by MTT assay. The class given is functional, cell-based. Put shortly:
as §1

The species entered for experiment [25] is Bos taurus. As to the kind of experiment: Inhibition of calf brain beta-tubulin polymerization at 6.4 uM after 30 mins by spectrophotometry. Put shortly:
as §4

Experiment [26] has as its system CCRF-CEM. Kind of experiment: Cell cycle arrest in human CEM cells assessed as accumulation at G2/M phase at 10 uM after 18 hrs by flow cytometry. Conditions: in the assay text read “6.4 uM” for “10 uM”. It counts as functional. The method, boiled down: as §2
The nature of experiment [27]: Cytotoxicity against human DND1A cells after 72 hrs by MTT assay. The class given is functional, cell-based. The method, boiled down: as §1
Experiment [28] concerns DU-145. Kind of experiment: Cytotoxicity against human DU145 cells after 72 hrs by MTT assay. Conditions: DU-145, 72 h. It counts as functional, cell-based. The method, boiled down:
as §1

For experiment [29], the system named is CCRF-CEM. Kind of experiment: Cell cycle arrest in human CEM cells assessed as accumulation at G0/G1 phase at 10 uM after 18 hrs by flow cytometry. The note with it: in the assay text read “6.4 uM” for “10 uM”. The class given is functional. Put shortly:
as §2

Data on 16 molecules can be found in ChEMBL document CHEMBL1137761, “Synthesis and activity evaluation of phenylurea derivatives as potent antitumor agents” (Bioorg Med Chem, 2009).

Activity calls are given as the source filed them. The rule behind the calls is not given here.

In turn, `NC(=O)NC(=O)c1cccc(NC(=O)CBr)c1` showed an IC50 in experiment [1] of 0.725 µM.

Consider `O=C(CI)Nc1cccc(NC(=O)NCCCl)c1`, for which the Activity in experiment [2] amounted to 2.6%; in experiment [3], 33.2%; in [4], 34.1%; in experiment [6] it was 30.1%. The molecule further displayed an IC50 in experiment [1] of 0.1 µM. The inhibition result in experiment [5] was “inactive”.

Molecule `CC(Br)C(=O)Nc1cccc(NC(=O)NCCCl)c1` (centres undefined) had an IC50 in experiment [1] of 22.7 µM.

`COc1cc(NC(=O)Nc2cccc(NC(=O)CBr)c2)cc(OC)c1OC` displayed an IC50 in experiment [1] of 1 µM.

For the molecule `CC(Br)C(=O)NC(=O)Nc1cccc(NC(=O)C(C)Br)c1` (centres undefined), the IC50 in [1] was found to be 1.34 µM.

The molecule `CC(Br)C(=O)Nc1cccc(NC(=O)NC(=O)CCCl)c1` (centres undefined) registered an IC50 in experiment [1] of 2.05 µM.

In turn, `O=C(CCCl)NC(=O)Nc1cccc(NC(=O)CBr)c1` gave an IC50 in experiment [1] of 1.9 µM.

`COc1cc(NC(=O)Nc2cccc(NC(=O)C(C)Br)c2)cc(OC)c1OC` (centres undefined) gave an IC50 in experiment [1] of 3.99 µM.

For `CC(Br)C(=O)Nc1cccc(C(=O)NC(N)=O)c1` (centres undefined), the midpoint of inhibition in experiment [1], the IC50, lay at 1.47 µM. Besides, the Activity turned out to be 9.5% in experiment [7], 63.2% in experiment [8], 25.3% in experiment [9] and 2% in [10].

As for `O=C(CBr)Nc1cccc(NC(=O)NCCCl)c1`, it took 0.77 µM to reach half-maximal inhibition in [1] (IC50).

Regarding `O=CNC(=O)Nc1cccc(NC(=O)CBr)c1`, the Activity is 52.6% in [11], 33.5% in experiment [12], 12.9% in experiment [13] and 2% in [14]. The molecule further displayed an IC50 in experiment [1] of 0.85 µM. Also, the inhibition entry in experiment [15] is “inactive”.

Molecule `CC(=O)NC(=O)Nc1cccc(NC(=O)C(C)Br)c1` (centres undefined) had a concentration for half-maximal inhibition (IC50) in experiment [1] of 10.6 µM.

The molecule `O=C(CBr)Nc1cccc(NC(=O)Nc2ccccc2)c1` returned an IC50 in experiment [1] of 0.86 µM.

In experiment [1], `CC(=O)NC(=O)Nc1cccc(NC(=O)CBr)c1` displayed an IC50 of 3.2 µM.

The molecule `CC(Br)C(=O)Nc1cccc(NC(=O)NC=O)c1` (centres undefined) returned an IC50 in [1] of 10.2 µM.

Take `O=C(CBr)NC(=O)Nc1cccc(NC(=O)CBr)c1`: the Activity result in experiment [16] is “Dose-dependent effect”; in experiment [17], 24.8%; in experiment [23], 13.7%; in [26], 13.2%; in experiment [29], 48.3%. The IC50 was 0.56 µM in experiment [1]; 2.81 µM in [18]; 0.59 µM in experiment [19]; 4.07 µM in [20]; above 100 µM in [21]; 0.38 µM in experiment [22]. Further, the values for the IC50 in experiment [24], in experiment [27] and in experiment [28] were 1.99 µM, 0.51 µM and 1.28 µM, respectively. Moreover, in experiment [25], the inhibition entry was “inactive”.

As a reminder, the IC50 is the concentration needed to halve the response being measured.
